Data reported in ChEMBL document CHEMBL1135937, “Further studies on conformationally constrained tricyclic tropane analogues and their uptake inhibition at monoamine transporter sites: synthesis of (Z)-9-(substituted arylmethylene)-7-azatricyclo[4.3.1.0(3,7)]decanes as a novel class of serotonin transporter inhibitors” (J Med Chem, 2002).
pKi: −log10 of the molar value.

How the values were obtained:
[1] = target: Sodium-dependent dopamine transporter (Rattus norvegicus, UniProt P23977); assay: Ability to inhibit high affinity reuptake of [3H]DA from dopamine transporter into nerve endings synaptosomes; assay type: subcellular, Brain
Summary of the method: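 Rat striatal P2 synaptosomes in modified KRH buffer (pH 7.4, with nialamide), preincubated with drug for 30 min at 4 °C, then 15 min at 37 °C. Uptake of [3H]DA (~5 nM final) ran for 5 min and was stopped by cold Na-free buffer and filtration. IC50 from six concentrations in triplicate; Ki by Cheng–Prusoff, 2–4 experiments.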

[2] = target: Norepinephrine transporter (Rattus norvegicus, UniProt Q9WTR4); assay: Ability to inhibit high affinity reuptake of [3H]-NE (Norepinephrine transporter) into nerve ending synaptosomes prepared from brain regions; assay type: subcellular
[3] = target: Sodium-dependent serotonin transporter (Rattus norvegicus, UniProt P31652); assay: Inhibition of high affinity re-uptake of [3H]5-HT (serotonin) into nerve ending synaptosomes; assay type: subcellular, Brain
Summary of the method: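 Synaptosomes (P2) from rat midbrain in modified KRH buffer (pH 7.4, with nialamide), preincubated with drug for 30 min at 4 °C, then 15 min at 37 °C. [3H]5-HT (~5 nM final) uptake ran for 5 min, then filtration and scintillation counting. IC50 from six concentrations in triplicate; Ki by Cheng–Prusoff, 2–4 experiments.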

[4] = Uptake ratio Ki of dopamine relative to serotonin (5-HT) at monoamine transporter
[5] = Uptake ratio Ki of norepinephrine relative to dopamine at monoamine transporter
[6] = Uptake ratio Ki of norepinephrine relative to serotonin (5-HT) at monoamine transporter

Sodium-dependent dopamine transporter, sequence (P23977 whole entry): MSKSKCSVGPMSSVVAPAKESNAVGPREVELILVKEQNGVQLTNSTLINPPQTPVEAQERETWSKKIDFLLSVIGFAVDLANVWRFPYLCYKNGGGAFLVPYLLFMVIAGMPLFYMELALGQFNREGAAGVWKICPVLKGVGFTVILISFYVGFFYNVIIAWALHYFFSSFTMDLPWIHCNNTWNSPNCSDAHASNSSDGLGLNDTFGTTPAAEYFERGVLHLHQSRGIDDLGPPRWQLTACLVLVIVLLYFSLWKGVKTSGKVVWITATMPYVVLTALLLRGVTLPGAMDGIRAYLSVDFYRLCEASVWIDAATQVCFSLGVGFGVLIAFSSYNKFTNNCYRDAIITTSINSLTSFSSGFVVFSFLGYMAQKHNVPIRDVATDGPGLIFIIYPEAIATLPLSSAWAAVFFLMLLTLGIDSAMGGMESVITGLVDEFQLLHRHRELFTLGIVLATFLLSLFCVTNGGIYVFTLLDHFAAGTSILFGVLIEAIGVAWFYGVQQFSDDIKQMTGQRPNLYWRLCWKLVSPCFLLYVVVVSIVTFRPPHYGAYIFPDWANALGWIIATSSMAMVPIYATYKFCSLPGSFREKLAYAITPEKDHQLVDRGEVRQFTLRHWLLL
Sodium-dependent serotonin transporter, sequence (P31652 whole entry): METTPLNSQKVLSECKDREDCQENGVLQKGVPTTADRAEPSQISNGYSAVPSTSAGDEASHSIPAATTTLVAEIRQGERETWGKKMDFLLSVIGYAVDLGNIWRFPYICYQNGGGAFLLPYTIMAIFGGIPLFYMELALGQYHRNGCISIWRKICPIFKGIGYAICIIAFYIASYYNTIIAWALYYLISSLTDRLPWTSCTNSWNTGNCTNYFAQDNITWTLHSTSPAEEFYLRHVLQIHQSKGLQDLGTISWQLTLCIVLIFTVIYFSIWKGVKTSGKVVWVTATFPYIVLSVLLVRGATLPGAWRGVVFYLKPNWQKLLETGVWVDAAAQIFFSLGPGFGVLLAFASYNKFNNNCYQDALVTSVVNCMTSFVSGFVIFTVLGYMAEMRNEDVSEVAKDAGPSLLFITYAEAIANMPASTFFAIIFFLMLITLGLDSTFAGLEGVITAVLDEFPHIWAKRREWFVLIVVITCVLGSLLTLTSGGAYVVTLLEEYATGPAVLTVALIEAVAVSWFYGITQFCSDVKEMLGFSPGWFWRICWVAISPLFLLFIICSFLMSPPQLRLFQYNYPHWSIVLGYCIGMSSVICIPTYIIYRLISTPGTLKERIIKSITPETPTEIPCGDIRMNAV
Norepinephrine transporter, sequence (Q9WTR4 whole entry): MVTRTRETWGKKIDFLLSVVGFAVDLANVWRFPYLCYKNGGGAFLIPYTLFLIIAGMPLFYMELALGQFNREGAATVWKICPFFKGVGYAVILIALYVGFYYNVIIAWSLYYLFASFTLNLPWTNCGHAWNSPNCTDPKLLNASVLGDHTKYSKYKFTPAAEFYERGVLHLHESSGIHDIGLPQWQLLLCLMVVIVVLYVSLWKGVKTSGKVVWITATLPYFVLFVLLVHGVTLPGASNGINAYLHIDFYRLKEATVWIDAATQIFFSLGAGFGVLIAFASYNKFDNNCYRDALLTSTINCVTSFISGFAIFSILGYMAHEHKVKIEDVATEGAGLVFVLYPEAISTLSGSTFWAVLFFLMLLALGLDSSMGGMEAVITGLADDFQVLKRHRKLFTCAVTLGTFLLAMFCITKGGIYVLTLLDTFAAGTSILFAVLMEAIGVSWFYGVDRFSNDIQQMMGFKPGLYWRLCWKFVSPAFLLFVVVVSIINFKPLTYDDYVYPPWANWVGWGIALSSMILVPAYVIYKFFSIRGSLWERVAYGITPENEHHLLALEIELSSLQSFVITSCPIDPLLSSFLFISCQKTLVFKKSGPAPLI

| Structure (SMILES) | pKi [1] | pKi [2] | pKi [3] | Ratio [4] | Ratio [5] | Ratio [6] |
| --- | --- | --- | --- | --- | --- | --- |
| COC(=O)C1C2CC3CCC1N3C/C2=C\c1ccc(Br)c(Cl)c1 (configuration not stated) | 5.27 | 6.34 | 8.64 | 2360 | 0.08 | 200 |
| COC(=O)C1C2CC3CCC1N3C/C2=C\c1cc(Cl)cc(Cl)c1 (configuration not stated) | 5.25 | 5.39 | 6.36 | 12.8 | 0.73 | 9.4 |
| Clc1ccc(/C=C2\CN3C4CCC3C(/C=C\c3ccccc3)C2C4)cc1Cl (configuration not stated) | 5.68 | 5.55 | 6.61 | 8.6 | 1.32 | 11.4 |
| COC(=O)C1C2CC3CCC1N3C/C2=C\c1ccccc1 (configuration not stated) | 6.32 | 7.28 | 5.94 | 0.42 | 0.11 | 0.05 |
| CON(C)C(=O)C1C2CC3CCC1N3C/C2=C\c1ccc(Cl)c(Cl)c1 (configuration not stated) | 5.06 | 6.40 | 7.51 | 281 | 0.05 | 12.9 |
| COC(=O)C1C2CC3CCC1N3C/C2=C\c1cccc(Cl)c1 (configuration not stated) | 5.11 | 6.64 | 7.27 | 145 | 0.03 | 4.3 |
| COC(=O)C1C2CC3CCC1N3C/C2=C\c1ccc(I)c(Cl)c1 (configuration not stated) | 5.50 | 6.57 | 8.74 | 1740 | 0.09 | 151 |
| O=C(OCC1C2CC3CCC1N3C/C2=C\c1ccc(Br)c(Cl)c1)c1ccccc1 (configuration not stated) | < 5.00 | 5.42 | 8.49 | > 3120 | < 0.38 | 1200 |
| O=C(OCC1C2CC3CCC1N3C/C2=C\c1ccc(Cl)c(Cl)c1)c1ccc2ccccc2c1 (configuration not stated) | < 5.00 | 5.23 | 8.03 | > 1070 | < 0.6 | 640 |
| O=C(OCC1C2CC3CCC1N3C/C2=C\c1cccc(Cl)c1)c1ccccc1 (configuration not stated) | 5.39 | 5.18 | 7.96 | 367 | 1.63 | 598 |
| COC(=O)C1C2CC3CCC1N3C/C2=C\c1ccc(C)cc1 (configuration not stated) | 6.19 | 6.84 | 7.82 | 43.3 | 0.22 | 9.7 |
| CCC(=O)C1C2CC3CCC1N3C/C2=C\c1ccc(Cl)c(Cl)c1 (configuration not stated) | 5.16 | 6.19 | 8.66 | 3110 | 0.1 | 296 |
| CC(=O)OCC1C2CC3CCC1N3C/C2=C\c1ccc2ccccc2c1 (configuration not stated) | 6.19 | 6.17 | 8.36 | 148 | 1.03 | 153 |
| O=C(OCC1C2CC3CCC1N3C/C2=C\c1ccc2ccccc2c1)c1ccccc1 (configuration not stated) | 5.26 | 5.49 | 10.00 | 55300 | 0.58 | 32200 |
| CN(C)C(=O)C1C2CC3CCC1N3C/C2=C\c1ccc(Cl)c(Cl)c1 (configuration not stated) | 5.18 | 5.69 | 7.54 | 231 | 0.3 | 69.9 |
| COC(=O)C1C2CC3CCC1N3C/C2=C\c1cccc(Cl)c1Cl (configuration not stated) | 6.07 | 5.92 | 6.45 | 2.4 | 1.42 | 3.4 |
| COC(=O)C1C2CC3CCC1N3C/C2=C\c1cccc2ccccc12 (configuration not stated) | 5.01 | 5.27 | 6.92 | 80.3 | 0.55 | 44 |
| COC(=O)C1C2CC3CCC1N3C/C2=C\c1ccc(Cl)c(Cl)c1 (configuration not stated) | 5.72 | 6.00 | 7.70 | 96 | 0.52 | 50 |
| O=C(Oc1ccccc1)C1C2CC3CCC1N3C/C2=C\c1ccc(Cl)c(Cl)c1 (configuration not stated) | 5.35 | 5.62 | 7.32 | 91.9 | 0.54 | 49.9 |
| CC(C)OC(=O)C1C2CC3CCC1N3C/C2=C\c1ccc(Cl)c(Cl)c1 (configuration not stated) | 5.89 | 6.49 | 7.07 | 15 | 0.25 | 3.8 |
| COC(=O)C1C2CC3CCC1N3C/C2=C\c1cc2ccccc2c2ccccc12 (configuration not stated) | 5.79 | 4.89 | 6.63 | 7 | 7.93 | 56 |
| O=C(OCC1C2CC3CCC1N3C/C2=C\c1ccc(Cl)c(Cl)c1)c1ccccc1 (configuration not stated) | 4.85 | 5.51 | 8.51 | 4550 | 0.22 | 990 |
| Cc1ccc(/C=C2\CN3C4CCC3C(COC(=O)c3ccccc3)C2C4)cc1Cl (configuration not stated) | < 5.00 | < 5.00 | 8.70 | > 20000 | – | > 20000 |
